Active and inactive are the calls of the source. The calls are words filed in the database; no cut-off is given here.
Tests used:
[1] = target: T1, Asparagine synthetase [glutamine-hydrolyzing] (Rattus norvegicus) (UniProt P49088); assay: Inhibition of asparagine synthetase isolated from rat bearing Novikoff hepatoma cells using [14C]-L-aspartic acid as substrate at 2 mM incubated 15 mins prior to substrate addition measured after 30 mins
T1 sequence (whole entry): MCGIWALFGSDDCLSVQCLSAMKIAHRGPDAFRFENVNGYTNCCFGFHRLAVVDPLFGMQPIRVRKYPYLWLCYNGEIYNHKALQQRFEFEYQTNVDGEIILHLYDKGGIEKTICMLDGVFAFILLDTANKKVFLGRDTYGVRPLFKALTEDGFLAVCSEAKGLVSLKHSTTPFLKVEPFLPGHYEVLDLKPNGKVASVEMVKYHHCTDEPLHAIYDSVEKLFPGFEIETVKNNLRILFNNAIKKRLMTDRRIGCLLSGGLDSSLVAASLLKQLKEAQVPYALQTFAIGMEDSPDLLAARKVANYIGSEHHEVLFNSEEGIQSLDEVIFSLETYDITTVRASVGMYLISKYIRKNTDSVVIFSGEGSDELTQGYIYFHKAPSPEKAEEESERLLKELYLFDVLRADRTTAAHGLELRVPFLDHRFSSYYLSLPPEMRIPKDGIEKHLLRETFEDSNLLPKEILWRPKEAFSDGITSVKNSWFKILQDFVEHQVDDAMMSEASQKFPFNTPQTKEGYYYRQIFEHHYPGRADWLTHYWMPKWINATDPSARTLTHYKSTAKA
Procedure, shortened: (§1)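 ASase partially purified from excised rat Novikoff hepatoma (specific activity 0.51 μmol asparagine/mg protein/30 min). Enzyme and inhibitor were preincubated with 100 μmol Tris at pH 8.0 for 15 min at 37 °C. L-glutamine (20.0 μmol), L-aspartic acid (2.0 μmol) and L-aspartic acid-¹⁴C (2×10⁶ dpm) were then added and incubated 30 min at 37 °C. Isolated L-asparagine-¹⁴C was counted by scintillation. Percent inhibition came from duplicates on three separate days with fresh inhibitor solutions.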

[2] = target: T2, Asparagine synthetase [glutamine-hydrolyzing] (Mus musculus) (UniProt Q61024); assay: Inhibition of asparagine synthetase in mouse L5178Y/AR cells at 10 mM; format: cell-based
T2 sequence (whole entry): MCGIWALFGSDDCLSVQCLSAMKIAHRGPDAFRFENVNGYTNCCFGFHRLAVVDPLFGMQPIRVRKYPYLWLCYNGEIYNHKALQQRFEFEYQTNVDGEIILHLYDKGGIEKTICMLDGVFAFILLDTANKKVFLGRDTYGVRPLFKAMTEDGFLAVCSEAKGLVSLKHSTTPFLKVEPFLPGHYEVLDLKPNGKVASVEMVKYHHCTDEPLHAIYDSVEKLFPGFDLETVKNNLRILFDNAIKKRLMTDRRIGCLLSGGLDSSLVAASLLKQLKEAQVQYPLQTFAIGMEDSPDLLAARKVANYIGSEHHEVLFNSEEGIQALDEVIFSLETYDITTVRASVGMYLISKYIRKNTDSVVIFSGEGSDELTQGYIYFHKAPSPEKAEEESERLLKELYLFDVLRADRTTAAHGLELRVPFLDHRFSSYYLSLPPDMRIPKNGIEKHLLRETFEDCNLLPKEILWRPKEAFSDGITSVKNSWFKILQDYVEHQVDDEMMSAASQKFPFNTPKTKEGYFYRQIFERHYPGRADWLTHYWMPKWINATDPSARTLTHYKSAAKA

[3] = system: P388; assay: Antitumor activity against mouse P388 cells […] in mouse assessed as increase in life span; format: functional
Procedure, shortened: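 In vivo screen run by the National Cancer Institute Drug Research and Development Program in CDF₁ mice bearing P-388 lymphocytic leukemia, an asparaginase-resistant line. The read-out was increase in life span.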

[4] = target: T2, Asparagine synthetase [glutamine-hydrolyzing] (Mus musculus); assay: Inhibition of asparagine synthetase in mouse L5178Y/AR cells at 1 mM; format: cell-based
[5] = target: T1, Asparagine synthetase [glutamine-hydrolyzing] (Rattus norvegicus); assay: Inhibition of asparagine synthetase isolated from rat bearing Novikoff hepatoma cells using [14C]-L-aspartic acid as substrate at 1 mM incubated 15 mins prior to substrate addition measured after 30 mins; procedure, shortened: as §1
[6] = target: T1, Asparagine synthetase [glutamine-hydrolyzing] (Rattus norvegicus); assay: Competitive inhibition of rat asparagine synthetase using L-aspartic acid as substrate incubated 15 mins prior to substrate addition measured after 30 mins by double reciprocal plot analysis
Procedure, shortened: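 Partially purified rat Novikoff hepatoma ASase was preincubated with inhibitor in Tris at pH 8.0 for 15 min at 37 °C. L-glutamine was then added with L-aspartic acid varied at 0.25, 0.50, 1.0 and 2.0 mM final, plus ¹⁴C-aspartate (2×10⁶ dpm/tube, 206 mCi/mmol), and incubated 30 min at 37 °C. L-asparagine-¹⁴C was measured. Double-reciprocal plots were fitted by least-squares regression.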

[7] = target: T3, Asparagine synthetase [glutamine-hydrolyzing] (Homo sapiens) (UniProt P08243); assay: Inhibition of asparagine synthetase in human KB cells at 1 mM; format: cell-based
T3 sequence (whole entry): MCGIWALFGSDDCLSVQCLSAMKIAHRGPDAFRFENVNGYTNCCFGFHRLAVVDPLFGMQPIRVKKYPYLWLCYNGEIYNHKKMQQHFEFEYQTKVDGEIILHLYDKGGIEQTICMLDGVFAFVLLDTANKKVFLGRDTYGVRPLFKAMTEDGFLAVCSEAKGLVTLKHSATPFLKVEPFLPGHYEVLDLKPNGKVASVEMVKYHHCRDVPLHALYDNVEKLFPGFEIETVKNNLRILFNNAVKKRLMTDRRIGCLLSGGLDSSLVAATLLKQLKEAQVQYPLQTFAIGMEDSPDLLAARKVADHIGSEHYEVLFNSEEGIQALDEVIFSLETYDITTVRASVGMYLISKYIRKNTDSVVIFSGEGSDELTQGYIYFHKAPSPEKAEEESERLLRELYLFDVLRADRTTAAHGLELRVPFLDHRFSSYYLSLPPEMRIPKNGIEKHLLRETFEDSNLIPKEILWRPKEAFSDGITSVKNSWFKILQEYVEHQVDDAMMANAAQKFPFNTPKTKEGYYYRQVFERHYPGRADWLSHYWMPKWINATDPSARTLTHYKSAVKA

SMILES | inhibition [1] [%] | inhibition [2] | other results
N[C@@H](CS(=O)(=O)NCc1ccc(S(=O)(=O)F)cc1)C(=O)O | 29.5 | inactive | –
N[C@@H](CS(=O)(=O)NO)C(=O)O | 96.5 | 81% | Activity [3]: inactive; inhibition [4]: 23%; inhibition [5]: 77.6%; inhibition [6]: Active
N[C@@H](CC(=O)NO)C(=O)O | 15.8 | – | inhibition [6]: inactive
N[C@@H](CS(=O)(=O)NCCCl)C(=O)O | 0 | – | inhibition [4]: inactive
N[C@@H](CS(=O)(=O)NNC(=O)c1ccc(S(=O)(=O)F)cc1)C(=O)O | 43.1 | inactive | –
NC(CC(=O)NO)C(=O)O (racemic) | – | – | inhibition [7]: 36%
N[C@@H](CS(N)(=O)=O)C(=O)O | 25.8 | – | –
CCOC(=O)/C=C/C(=O)NNS(=O)(=O)C[C@H](N)C(=O)O | 37.3 | inactive | Activity [3]: inactive

Reference: ChEMBL document CHEMBL3243960
